Measured values from ChEMBL document CHEMBL1764990, “Caffeic acid phenethyl ester inhibits PDGF-induced proliferation of vascular smooth muscle cells via activation of p38 MAPK, HIF-1α, and heme oxygenase-1” (J Nat Prod, 2011).
The source made the active and inactive calls. No cut-off for these calls is given here.

Assays:
VSMC [1] = test: Inhibition of PDGF-stimulated rat VSMC proliferation after 24 hrs; format: functional
Method in brief: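 Quiescent rat aortic VSMCs treated with compound (1–10 μM) or vehicle, then stimulated with PDGF (20 ng/mL) for 24 h. Cells were counted; the increase in cell number in vehicle-treated cells was set to 100%.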

VSMC [2] = test: Inhibition of PDGF-induced DNA synthesis in rat VSMC assessed as [3H]thymidine incorporation into DNA at 5 uM treated for 30 mins before 24 hrs of PDGF challenge; format: functional
Method in brief: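 Quiescent rat aortic VSMCs (starved 48 h) pretreated 30 min with 5 μM compound, then stimulated with PDGF-BB (20 ng/mL). Methyl-3H-thymidine (2 μCi/mL) pulse for the last 6 h of 24 h. TCA-insoluble radioactivity measured after NaOH solubilisation.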

[3] = Cytotoxicity against rat VSMC assessed as cell viability at >25 uM after 48 hrs by trypan blue exclusion assay; format: cell-based; conditions: VSMC (vascular smooth muscle cells), read-out: Activity
Method in brief: (§1)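 Cultured rat aortic VSMCs exposed to compound for 48 h. Viability by trypan blue exclusion, with cell morphology and detachment also noted.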

[4] = Cytotoxicity against rat VSMC assessed as morphological changes at >25 uM after 48 hrs by trypan blue exclusion assay; method in brief: as §1
[5] = Cytotoxicity against rat VSMC assessed as detachment of the cells at >25 uM after 48 hrs by trypan blue exclusion assay; format: cell-based; method in brief: as §1
[6] = Cell cycle arrest in PDGF-induced rat VSMC assessed as accumulation at G0/G1 phase at 5 uM treated for 30 mins followed by induced with PDGF for 28 hrs by propidium iodide staining by flow cytometry; format: functional, cell-based
Method in brief: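 Quiescent rat aortic VSMCs pretreated 30 min with 5 μM compound, then stimulated with PDGF (20 ng/mL) for 28 h. Nuclei stained with propidium iodide; cell-cycle distribution by flow cytometry. n = 3.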

VSMC [7] = test: Induction of cell cycle arrest in rat VSMC at G1 phase assessed as inhibition of retinoblastoma protein phosphorylation treated for 30 mins before 12 hrs of PDGF challenge by Western blot analysis; format: functional, cell-based
VSMC [8] = test: Inhibition of rat VSMC proliferation at 5 uM; format: functional
Rattus norvegicus [9] = species on record: Rattus norvegicus; test: Inhibition of TNFalpha-induced NF-kappaB binding activity in rat VSMC at 5 uM pretreated for 30 mins before 45 mins of TNFalpha stimulation by gel shift assay
Method in brief: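 Rat aortic VSMCs in six-well plates preincubated 30 min with vehicle or compound, then treated with TNF-α (10 ng/mL). NF-κB DNA binding in nuclear extracts measured by electrophoretic mobility shift assay.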

Rattus norvegicus [10] = species on record: Rattus norvegicus; test: Inhibition of NF-kappaB activation in rat VSMC at 5 uM
VSMC [11] = test: Inhibition of p38 phosphorylation in PDGF-stimulated rat VSMC at 5 uM treated for 30 mins before 10 mins of cell stimulation by Western blot analysis; format: cell-based
Method in brief: (§2)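 Quiescent rat aortic VSMCs (serum-free DMEM 24 h) pretreated 30 min with vehicle or 5 μM compound, then stimulated with PDGF (20 ng/mL) for 10 min. Total lysates analysed by Western blot for phospho-AKT, ERK, JNK, STAT3 and p38, with tubulin or actin.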

[12] = molecular target: Mitogen-activated protein kinase 1 and 3 (ERK2 and ERK1) (Rattus norvegicus) (UniProt P63086+P21708); test: Inhibition of ERK1/2 phosphorylation in PDGF-stimulated rat VSMC at 5 uM treated for 30 mins before 10 mins of cell stimulation by Western blot analysis; method in brief: as §2
[13] = molecular target: Mitogen-activated protein kinase 8 (Rattus norvegicus) (UniProt P49185); test: Inhibition of JNK1/2 phosphorylation in PDGF-stimulated rat VSMC at 5 uM treated for 30 mins before 10 mins of cell stimulation by Western blot analysis; format: cell-based; method in brief: as §2
VSMC [14] = test: Inhibition of AKT phosphorylation in PDGF-stimulated rat VSMC at 5 uM treated for 30 mins before 10 mins of cell stimulation by Western blot analysis; format: cell-based; method in brief: as §2
[15] = molecular target: Signal transducer and activator of transcription 3 (Rattus norvegicus) (UniProt P52631); test: Inhibition of STAT3 phosphorylation in PDGF-stimulated rat VSMC at 5 uM treated for 30 mins before 10 mins of cell stimulation by Western blot analysis; method in brief: as §2
VSMC [16] = test: Inhibition of tubulin phosphorylation in PDGF-stimulated rat VSMC at 5 uM treated for 30 mins before 10 mins of cell stimulation by Western blot analysis; format: cell-based
Rattus norvegicus [17] = species on record: Rattus norvegicus; test: Effect on p38 MAPK activation in PDGF-stimulated rat VSMC assessed as phosphorylation at 5 uM treated for 30 mins followed by stimulated with PDGF for 10 mins by immunoblot analysis
Method in brief: (§3)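 Quiescent rat aortic VSMCs pretreated 30 min with vehicle or 5 μM compound, then stimulated with PDGF for 10 or 60 min. Total lysates immunoblotted for phospho-p38 and total p38. Three independent experiments.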

Rattus norvegicus [18] = species on record: Rattus norvegicus; test: Effect on p38 MAPK activation in PDGF-stimulated rat VSMC assessed as phosphorylation at 5 uM treated for 30 mins followed by stimulated with PDGF for 60 mins by immunoblot analysis; method in brief: as §3
VSMC [19] = test: Antiproliferative activity against PDGF-stimulated rat VSMC assessed as inhibition of DNA synthesis at 5 uM after 24 hrs by [3H]-thymidine incorporation assay in presence of p38 kinase inhibitor SB203580; format: functional
Method in brief: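 Rat aortic VSMCs starved 48 h. Treated with compound (5 μM), p38 inhibitor SB203580 (10 μM) and PDGF-BB (20 ng/mL) as indicated. Pulse-labelled with methyl-3H-thymidine (2 μCi/mL) for the final 6 h of 24 h. TCA-precipitated material was dissolved in 0.4 M NaOH and counted. n = 3, Student's t-test.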

VSMC [20] = test: Increase in HO-1 protein expression in rat VSMC at 5 uM after 16 hrs by immunoblot analysis; format: functional
Method in brief: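 Rat aortic VSMCs treated 16 h with vehicle, compound (5 μM) or cobalt protoporphyrin (10 μM). Total lysates immunoblotted for HO-1 and actin. Three independent experiments.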

VSMC [21] = test: Antiproliferative activity against PDGF-stimulated rat VSMC transfected with HO-1 siRNA assessed as growth arrest after 24 hrs by immunoblot analysis; format: functional; conditions: in the assay text read “by cell counting” for “by immunoblot analysis”
Method in brief: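 Rat aortic VSMCs transfected with scrambled or HO-1-specific siRNA, then starved, treated with compound and stimulated with PDGF. Cells were counted after 24 h. HO-1 knockdown was checked by immunoblot. n = 3, Student's t-test.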

VSMC [22] = test: Decrease in basal ROS level in PDGF-stimulated rat VSMC at 5 uM pretreated with compound for 30 mins measured after upto 23 hrs of post stimulation using H2DCF by flow cytometric analysis; format: functional
Method in brief: (§4)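 Quiescent rat aortic VSMCs pretreated 30 min with 5 μM compound or vehicle, then stimulated with PDGF (20 ng/mL). At set times up to 23 h, total intracellular ROS measured by flow cytometry of oxidized H2DCF (H2DCFDA probe). n = 3, ANOVA.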

VSMC [23] = test: Decrease in intracellular ROS level in PDGF-stimulated rat VSMC at 5 uM pretreated with compound for 30 mins measured after upto 23 hrs of post stimulation using H2DCF by flow cytometric analysis; format: functional, cell-based; method in brief: as §4
VSMC [24] = test: Accumulation of HIF-1alpha in PDGF-stimulated rat VSMC at 5 uM after 4 hrs by immunoblot analysis; format: functional
Method in brief: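 Primary aortic smooth muscle cells from male Sprague-Dawley rats, made quiescent in serum-free DMEM for 24 h. Pretreated with compound or vehicle, then stimulated with PDGF. After 4 h, total cell lysates were immunoblotted for HIF-1α, with actin as loading control.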

VSMC [25] = test: Induction of HO-1 protein expression in rat VSMC at 5 uM measured after 16 hrs in presence of 10 to 100 uM of HIF-1alpha inhibitor […] treated for 15 mins by immunoblot analysis; format: functional
Method in brief: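 Rat aortic VSMCs pretreated 15 min with the HIF-1α inhibitor YC-1 at graded levels (up to 100 μM), then given 5 μM compound or vehicle for 16 h. HO-1 read by immunoblot.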

VSMC [26] = test: Inhibition of PDGF-stimulated rat VSMC proliferation; format: functional
VSMC [27] = test: Induction of HO-1 protein expression in Nrf2-deficient PDGF-stimulated rat VSMC; format: functional

Sequence of Mitogen-activated protein kinase 8 (Rattus norvegicus) (P49185 whole entry): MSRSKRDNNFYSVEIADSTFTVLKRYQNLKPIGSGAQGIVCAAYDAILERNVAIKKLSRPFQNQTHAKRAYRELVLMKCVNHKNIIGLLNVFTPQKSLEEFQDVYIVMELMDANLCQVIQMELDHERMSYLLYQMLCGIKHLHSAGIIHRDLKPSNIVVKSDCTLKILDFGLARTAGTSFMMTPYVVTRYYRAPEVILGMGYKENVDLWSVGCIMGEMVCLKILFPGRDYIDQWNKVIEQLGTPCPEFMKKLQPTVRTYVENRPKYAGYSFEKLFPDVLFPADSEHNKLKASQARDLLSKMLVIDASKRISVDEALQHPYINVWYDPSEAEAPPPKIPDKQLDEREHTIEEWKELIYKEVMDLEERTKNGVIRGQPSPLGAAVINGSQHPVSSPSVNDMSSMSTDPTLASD
Sequence of Mitogen-activated protein kinase 1 and 3 (ERK2 and ERK1) (Rattus norvegicus) (P21708 whole entry, looked up): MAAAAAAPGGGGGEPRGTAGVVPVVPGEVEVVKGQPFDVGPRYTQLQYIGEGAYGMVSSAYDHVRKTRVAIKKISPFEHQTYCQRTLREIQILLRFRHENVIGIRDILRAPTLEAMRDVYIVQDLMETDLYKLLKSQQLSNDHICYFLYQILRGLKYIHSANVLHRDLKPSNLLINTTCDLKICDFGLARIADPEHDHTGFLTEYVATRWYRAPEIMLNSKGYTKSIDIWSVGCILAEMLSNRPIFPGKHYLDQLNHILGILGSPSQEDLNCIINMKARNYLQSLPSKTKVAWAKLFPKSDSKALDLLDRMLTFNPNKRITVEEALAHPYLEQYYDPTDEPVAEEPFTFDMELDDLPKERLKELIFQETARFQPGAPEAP
Sequence of Mitogen-activated protein kinase 1 and 3 (ERK2 and ERK1) (Rattus norvegicus) (P63086 whole entry, looked up): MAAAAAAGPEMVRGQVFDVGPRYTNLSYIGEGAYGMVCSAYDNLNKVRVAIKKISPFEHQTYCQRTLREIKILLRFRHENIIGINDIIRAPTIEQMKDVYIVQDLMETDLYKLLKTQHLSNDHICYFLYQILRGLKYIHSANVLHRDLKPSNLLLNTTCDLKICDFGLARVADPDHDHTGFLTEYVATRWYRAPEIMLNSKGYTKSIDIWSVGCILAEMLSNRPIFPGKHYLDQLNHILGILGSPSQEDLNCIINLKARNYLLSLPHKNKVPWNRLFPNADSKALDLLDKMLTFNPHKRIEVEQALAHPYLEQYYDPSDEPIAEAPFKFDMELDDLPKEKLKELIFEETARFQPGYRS
Sequence of Signal transducer and activator of transcription 3 (Rattus norvegicus) (P52631 whole entry): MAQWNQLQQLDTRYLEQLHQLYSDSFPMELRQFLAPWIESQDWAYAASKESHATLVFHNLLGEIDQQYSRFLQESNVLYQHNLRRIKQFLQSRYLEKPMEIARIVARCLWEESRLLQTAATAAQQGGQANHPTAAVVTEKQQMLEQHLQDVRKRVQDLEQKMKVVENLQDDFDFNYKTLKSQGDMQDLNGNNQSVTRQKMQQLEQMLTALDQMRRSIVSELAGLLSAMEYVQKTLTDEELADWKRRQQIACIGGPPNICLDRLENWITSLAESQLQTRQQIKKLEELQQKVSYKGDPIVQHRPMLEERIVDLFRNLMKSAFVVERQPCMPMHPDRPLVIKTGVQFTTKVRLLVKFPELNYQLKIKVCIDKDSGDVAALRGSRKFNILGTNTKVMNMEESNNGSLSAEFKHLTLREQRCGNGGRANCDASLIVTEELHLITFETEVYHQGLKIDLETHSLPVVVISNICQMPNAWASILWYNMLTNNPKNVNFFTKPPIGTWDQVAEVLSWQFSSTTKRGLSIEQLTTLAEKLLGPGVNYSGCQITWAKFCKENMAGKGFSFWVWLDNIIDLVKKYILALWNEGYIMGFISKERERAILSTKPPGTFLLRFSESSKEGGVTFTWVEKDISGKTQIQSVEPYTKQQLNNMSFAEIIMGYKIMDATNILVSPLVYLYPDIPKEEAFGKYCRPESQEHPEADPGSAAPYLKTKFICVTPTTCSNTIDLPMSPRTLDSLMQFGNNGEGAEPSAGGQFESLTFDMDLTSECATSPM

Activity (Rattus norvegicus [9]): inactive
Activity (Rattus norvegicus [10]): inactive
Activity [12]: inactive
Activity [13]: inactive
Activity [15]: inactive
Activity (Rattus norvegicus [17]): Active
Activity (Rattus norvegicus [18]): Active
Structure (SMILES): O=C(/C=C/c1ccc(O)c(O)c1)OCCc1ccccc1 [CAFFEIC ACID PHENETHYL ESTER]
inhibition (VSMC [1]): Dose-dependent effect
Activity (VSMC [2]): Active
viability at 48 h [3]: 65%
Activity [4]: Toxic
Activity [5]: Toxic
Activity [6]: Active
inhibition (VSMC [7]): Active
Activity (VSMC [8]): Active
Activity (VSMC [11]): inactive
Activity (VSMC [14]): inactive
Activity (VSMC [16]): inactive
inhibition (VSMC [19]): inactive
Activity (VSMC [20]): Active
growth inhibition (GI) (VSMC [21]): inactive
Activity (VSMC [22]): Active
Activity (VSMC [23]): Active
Activity (VSMC [24]): Active
Activity (VSMC [25]): inactive
inhibition (VSMC [26]): Dose-dependent effect
Activity (VSMC [27]): Active
